Results on ten compounds are retold here after ChEMBL document CHEMBL2029303, “Syntheses and biological studies of novel spiropiperazinyl oxazolidinone antibacterial agents using a spirocyclic diene derived acylnitroso Diels-Alder reaction” (Bioorg Med Chem, 2012).

In brackets after ≈: the same amount, converted by molar mass. Activity calls are given as the source filed them. The calls are words filed in the database; no cut-off is given here.

What is called MIC is the lowest concentration that inhibits growth of the organism. For orientation: CC50 means the concentration giving 50% cytotoxicity. Read a high CC50 as lower toxicity to the cells.

For series [1], the system named is Mycobacterium tuberculosis. The series can be described thus: Antimycobacterial activity against Mycobacterium tuberculosis H37Rv grown in iron-deficient glycerol-alanine-salts media. The class given is functional.
Series [2] has as its system Mycobacterium tuberculosis. Description: Antimycobacterial activity against Mycobacterium tuberculosis H37Rv grown in glycerol-alanine-salts media. The class given is functional.
Series [3] has as its system Staphylococcus aureus. Description: Antibacterial activity against Staphylococcus aureus SG 511 assessed as partial clear inhibition zone at 50 uL of 2 mM solution of compound in 1:9 DMSO/MeOH after 24 hrs by agar diffusion method. It is filed as functional. Summed up:
(§1)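 Agar diffusion assay against representative Gram-positive and Gram-negative bacteria and Mycobacterium vaccae; the read-out is the diameter of the inhibition zone around the applied compound, measured in mm.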
Background: In agar diffusion tests the substance spreads into inoculated agar from a disc or well.

In series [4] the test system is Staphylococcus aureus. Description: Ratio of MIC methicillin-resistant Staphylococcus aureus ATCC 700699 in presence of 50% mouse serum to MIC for […]. It is filed as functional. Summed up: (§2)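 MIC assay run with 50% mouse or human serum added to gauge protein-binding effect. Fold shift is calculated as the MIC with serum over the MIC without serum.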

Series [5] has as its system Staphylococcus aureus. The series can be described thus: Antibacterial activity against methicillin-resistant Staphylococcus aureus 134/93 at 50 uL of 2 mM solution of compound in 1:9 DMSO/MeOH after 24 hrs by agar diffusion method. The class given is functional. Summed up: (§3)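 Agar diffusion screen; read-out is the diameter of the inhibition zone, in mm.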
Series [6] concerns Staphylococcus aureus. The series can be described thus: Antibacterial activity against methicillin-resistant Staphylococcus aureus ATCC 700699 in presence of 50% human serum. The class given is functional. In short, it runs like this: as §2
For series [7], the system named is Staphylococcus aureus. Description: Antibacterial activity against methicillin-sensitive Staphylococcus aureus ATCC 29213. It is filed as functional.
The subject of series [8] is Staphylococcus aureus. Description: Ratio of MIC methicillin-resistant Staphylococcus aureus ATCC 700699 in presence of 50% human serum to MIC for […]. It is filed as functional. In short, it runs like this: as §2
Series [9] has as its system Enterococcus faecalis. Description: Antibacterial activity against vancomycin-resistant Enterococcus faecalis 1528 at 50 uL of 2 mM solution of compound in 1:9 DMSO/MeOH after 24 hrs by agar diffusion method. It is filed as functional. In short, it runs like this:
as §3

Series [10] is described as follows: Cytotoxicity against human HepG2 cells. The class given is cell-based.
Series [11] has as its system Staphylococcus aureus. The series can be described thus: Antibacterial activity against methicillin-resistant Staphylococcus aureus ATCC 700699 in presence of 50% mouse serum. The class given is functional. Summed up: as §2
In series [12] the test system is Bacillus subtilis. Description: Antibacterial activity against Bacillus subtilis ATCC 6633 assessed as clear inhibition zone at 50 uL of 2 mM solution of compound in 1:9 DMSO/MeOH after 24 hrs by agar diffusion method. The class given is functional. Summed up: as §1
For the next series, the system named is Escherichia coli. The series can be described thus: Antibacterial activity against Escherichia coli SG 458 at 50 uL of 2 mM solution of compound in 1:9 DMSO/MeOH after 24 hrs by agar diffusion method. It is filed as functional. Summed up: as §1
Series [13] deals with Pseudomonas aeruginosa. The series can be described thus: Antibacterial activity against Pseudomonas aeruginosa SG 137 at 50 uL of 2 mM solution of compound in 1:9 DMSO/MeOH after 24 hrs by agar diffusion method. The class given is functional. Summed up:
as §1

In series [14] the test system is Bacillus subtilis. Description: Antibacterial activity against Bacillus subtilis ATCC 6633 at 50 uL of 2 mM solution of compound in 1:9 DMSO/MeOH after 24 hrs by agar diffusion method. The class given is functional. Summed up: as §1
Series [15] concerns Mycolicibacterium vaccae. The series can be described thus: Antimycobacterial activity against Mycobacterium vaccae IMET 10670 at 50 uL of 2 mM solution of compound in 1:9 DMSO/MeOH after 24 hrs by agar diffusion method. The class given is functional. In short, it runs like this:
as §1

The test system of series [16] is Mycolicibacterium vaccae. The series can be described thus: Antimycobacterial activity against Mycobacterium vaccae IMET 10670 assessed as partial clear inhibition zone at 50 uL of 2 mM solution of compound in 1:9 DMSO/MeOH after 24 hrs by agar diffusion method. The class given is functional. In short, it runs like this:
as §1

Series [17] has as its system Staphylococcus aureus. The series can be described thus: Antibacterial activity against Staphylococcus aureus SG 511 at 50 uL of 2 mM solution of compound in 1:9 DMSO/MeOH after 24 hrs by agar diffusion method. The class given is functional. In short, it runs like this:
as §1

Series [18] has as its system Pseudomonas aeruginosa. The series can be described thus: Antibacterial activity against Pseudomonas aeruginosa K799/61 at 50 uL of 2 mM solution of compound in 1:9 DMSO/MeOH after 24 hrs by agar diffusion method. The class given is functional. Summed up: as §1
For series [19], the system named is Staphylococcus aureus. Description: Antibacterial activity against methicillin-resistant Staphylococcus aureus ATCC 700699. It is filed as functional.
Series [20] deals with Staphylococcus aureus. Description: Antibacterial activity against methicillin-resistant Staphylococcus aureus 134/93 assessed as clear inhibition zone at 50 uL of 2 mM solution of compound in 1:9 DMSO/MeOH after 24 hrs by agar diffusion method. The class given is functional. Summed up:
as §3

The subject of series [21] is Enterococcus faecalis. Description: Antibacterial activity against vancomycin-resistant Enterococcus faecalis 1528 assessed as partial clear inhibition zone at 50 uL of 2 mM solution of compound in 1:9 DMSO/MeOH after 24 hrs by agar diffusion method. The class given is functional. In short, it runs like this:
as §3

The test system of series [22] is Bacillus subtilis. Description: Antibacterial activity against Bacillus subtilis ATCC 6633 assessed as partial clear inhibition zone at 50 uL of 2 mM solution of compound in 1:9 DMSO/MeOH after 24 hrs by agar diffusion method. The class given is functional. In short, it runs like this: as §1
Series [23] concerns Enterococcus faecalis. Description: Antibacterial activity against vancomycin-resistant Enterococcus faecalis 1528 assessed as unclear inhibition zone at 50 uL of 2 mM solution of compound in 1:9 DMSO/MeOH after 24 hrs by agar diffusion method. The class given is functional. In short, it runs like this: as §3
Series [24] relates to Mycolicibacterium vaccae. The series can be described thus: Antimycobacterial activity against Mycobacterium vaccae IMET 10670 assessed as unclear inhibition zone at 50 uL of 2 mM solution of compound in 1:9 DMSO/MeOH after 24 hrs by agar diffusion method. The class given is functional. In short, it runs like this: as §1
Series [25] deals with Pseudomonas aeruginosa. Description: Antibacterial activity against Pseudomonas aeruginosa K799/61 assessed as clear inhibition zone at 50 uL of 2 mM solution of compound in 1:9 DMSO/MeOH after 24 hrs by agar diffusion method. The class given is functional, organism-based. In short, it runs like this: as §1
In series [26] the test system is Staphylococcus aureus. Description: Antibacterial activity against Staphylococcus aureus SG 511 assessed as clear inhibition zone at 50 uL of 2 mM solution of compound in 1:9 DMSO/MeOH after 24 hrs by agar diffusion method. The class given is functional. Summed up: as §1

`CC(=O)NC[C@H]1CN(c2ccc(N3CCOCC3)c(F)c2)C(=O)O1` [LINEZOLID]: the MIC in series [1] is 0.4 µM.

Take `CCCC(=O)OC[C@H]1CN(c2ccc(N3CCC4(CC3)C3CCC4N(C(=O)OC(C)(C)C)O3)c(F)c2)C(=O)O1` (stereo partly drawn): the MIC in [1] was found to be 29.2 µM; in [2] it was 19.2 µM.

Consider `CC(C)(C)OC(=O)N1OC2CCC1C21CCN(c2ccc(N3C[C@H](COS(C)(=O)=O)OC3=O)cc2F)CC1` (stereo partly drawn), for which the minimal inhibitory concentration (MIC) came to 67.4 µM in series [1] and 118 µM in [2].

For `CC(C)(C)OC(=O)N1OC2CCC1C21CCN(c2ccc(NC(=O)OCc3ccccc3)cc2F)CC1` (stereo not drawn), the minimal inhibitory concentration (MIC) in series [1] and in [2] was above 128 µM each time.

`CC(=O)NC[C@H]1CN(c2ccc(N3CCC4(CC3)C3CCC4N(C(=O)OC(C)(C)C)O3)c(F)c2)C(=O)O1` (stereo partly drawn): the “diameter of the inhibition zone (DIZ)” value in the series with Staphylococcus aureus [3] is given as 22 mm; in the series on Staphylococcus aureus [5], 25 mm; in the series on Enterococcus faecalis [9], 23 mm; in the series with Bacillus subtilis [12], 27 mm; in the series on Escherichia coli it was 0 mm; with Pseudomonas aeruginosa [13], 0 mm. The “diameter of the inhibition zone (DIZ)” value worked out at 25 mm with Bacillus subtilis [14]; 24 mm with Mycolicibacterium vaccae [15]; 37 mm with Mycolicibacterium vaccae [16]; 18 mm with Staphylococcus aureus [17]; 0 mm in the series on Pseudomonas aeruginosa [18]. Also, the Ratio with Staphylococcus aureus [4] was determined as 2; in the series on Staphylococcus aureus [8] it was 4. Besides, the MIC in the series with Staphylococcus aureus [6] stood at 62 µg/mL; in the series on Staphylococcus aureus [7], 64 µg/mL (≈ 123 µM); with Staphylococcus aureus [11], 32 µg/mL; in series [1], 22 µM; against Staphylococcus aureus [19] it was 16 µg/mL (≈ 30.9 µM); in [2], 24.4 µM. Moreover, in [10], the half-maximal cytotoxic concentration (CC50) is above 100 µM.

Turning to `CC(=O)NC[C@H]1CN(c2ccc(N3CCC4(CC3)C(O)CCC4NC(=O)OC(C)(C)C)c(F)c2)C(=O)O1` (stereo partly drawn), the “diameter of the inhibition zone (DIZ)” value in the series with Staphylococcus aureus [3] is reported as 16 mm; with Staphylococcus aureus [5], 14 mm; with Enterococcus faecalis [9], 15 mm; in the series with Staphylococcus aureus [20], 18 mm; in the series on Bacillus subtilis [12], 19 mm; in the series with Escherichia coli it was 0 mm. In addition, the “diameter of the inhibition zone (DIZ)” value in the series on Pseudomonas aeruginosa [13] is 0 mm; with Bacillus subtilis [14] it was 14 mm; in the series with Mycolicibacterium vaccae [16], 13 mm; in the series on Pseudomonas aeruginosa [18], 0 mm; with Enterococcus faecalis [21], 18 mm. The MIC in [1] and in [2] was above 128 µM in each case.

`CC(C)(C)OC(=O)N1OC2CCC1C21CCN(c2ccc(N3C[C@H](CO)OC3=O)cc2F)CC1` (stereo partly drawn): the Ratio in the series with Staphylococcus aureus [4] and in the series on Staphylococcus aureus [8] was above 2 each time. Also, the “diameter of the inhibition zone (DIZ)” value turned out to be 24 mm with Staphylococcus aureus [5]; 22 mm in the series on Enterococcus faecalis [9]; 30 mm with Bacillus subtilis [22]; 28 mm in the series with Bacillus subtilis [12]; 0 mm with Escherichia coli; 0 mm in the series on Pseudomonas aeruginosa [13]. Besides, the “diameter of the inhibition zone (DIZ)” value in the series with Bacillus subtilis [14] worked out at 23.5 mm; in the series with Mycolicibacterium vaccae [16], 30 mm; with Staphylococcus aureus [17] it was 22 mm; in the series on Pseudomonas aeruginosa [18] it was 0 mm. The MIC was above 34 µg/mL with Staphylococcus aureus [6]; above 64 µg/mL against Staphylococcus aureus [7]; above 64 µg/mL in the series on Staphylococcus aureus [11]; above 128 µM in series [1]; 32 µg/mL (≈ 67 µM) in the series on Staphylococcus aureus [19]; 97 µM in series [2]. This compound displayed a 50% cytotoxic concentration (CC50) in [10] above 100 µM.

On to `CC(C)(C)OC(=O)N1OC2CCC1C21CCN(c2ccc(N3C[C@H](CN)OC3=O)cc2F)CC1` (stereo partly drawn), for which the “diameter of the inhibition zone (DIZ)” value in the series with Enterococcus faecalis [23] is reported as 14 mm; with Mycolicibacterium vaccae [24] it was 25 mm; in the series on Staphylococcus aureus [20], 14 mm; in the series on Staphylococcus aureus [26], 13 mm; in the series with Escherichia coli, 10 mm; with Pseudomonas aeruginosa [13], 0 mm. In addition, the entries for the “diameter of the inhibition zone (DIZ)” value in the series with Bacillus subtilis [14], with Mycolicibacterium vaccae [15] and in the series on Staphylococcus aureus [17] were 12 mm, 18 mm and 10 mm, respectively. In addition, the “diameter of the inhibition zone (DIZ)” value with Pseudomonas aeruginosa [25] was “Active”.

In the case of `CC(C)(C)OC(=O)N1OC2CCC1C21CCN(c2ccc(N)cc2F)CC1` (stereo not drawn), the minimum inhibitory concentration (MIC) in series [1] and in series [2] was above 128 µM in each case.

Take `CC(C)(C)OC(=O)N1OC2CCC1C21CCN(c2ccc([N+](=O)[O-])cc2F)CC1` (stereo not drawn): the MIC in [1] and in series [2] was above 128 µM each time.
